The results in this text go back to ChEMBL document CHEMBL3244215, “Fluorinated pyrimidine nucleosides. 3. Synthesis and antitumor activity of a series of 5'-deoxy-5-fluoropyrimidine nucleosides” (J Med Chem, 1979).

Each structure is given as a SMILES string. Active and inactive are the calls of the source. The rule behind the calls is not given here.

For data set [1], the system named is Sarcoma-180. The data set can be described thus: Antitumor activity against mouse Sarcoma 180 cells allografted in CD1 mouse at 200 mg/kg, ip qd administered shortly post implantation continued for 8 days relative to vehicle-treated control. The class given is functional, organism-based. The arrangement: dose 200 mg/kg. The method in brief:
(§1)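 Compounds dissolved or suspended in H2O, given ip as 1.0 mL shortly after tumor implantation, then daily to eight doses in total. Mice killed 8 days after implantation; tumors excised and weighed. Mean tumor weight of treated mice (T) compared with that of H2O-treated controls (C), expressed as C/T index.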

The test system of data set [2] is Sarcoma-180. The data set can be described thus: Antitumor activity against mouse Sarcoma 180 cells allografted in CD1 mouse at 100 mg/kg, ip qd administered shortly post implantation continued for 8 days relative to vehicle-treated control. The class given is functional, organism-based. Also noted: dose 100 mg/kg. The method in brief:
as §1

In data set [3] the test system is Sarcoma-180. The data set can be described thus: Antitumor activity against mouse Sarcoma 180 cells allografted in CD1 mouse at 40 mg/kg, ip qd administered shortly post implantation continued for 8 days relative to vehicle-treated control. It is filed as functional, organism-based. Also noted: dose 40 mg/kg. The procedure, abridged: as §1
The subject of data set [4] is Sarcoma-180. The data set can be described thus: Antitumor activity against mouse Sarcoma 180 cells allografted in CD1 mouse at 20 mg/kg, ip qd administered shortly post implantation continued for 8 days relative to vehicle-treated control. It is filed as functional, organism-based. Also noted: dose 20 mg/kg. The procedure, abridged:
as §1

The test system of data set [5] is Sarcoma-180. The experiment in a line: Antitumor activity against mouse Sarcoma 180 cells allografted in CD1 mouse at 50 mg/kg, ip qd administered shortly post implantation continued for 8 days relative to vehicle-treated control. Also noted: dose 50 mg/kg. It is filed as functional, organism-based. The procedure, abridged: as §1
Data set [6] concerns Sarcoma-180. The data set can be described thus: Antitumor activity against mouse Sarcoma 180 cells allografted in CD1 mouse at 25 mg/kg, ip qd administered shortly post implantation continued for 8 days relative to vehicle-treated control. The class given is functional, organism-based. The arrangement: dose 25 mg/kg. The procedure, abridged: as §1
The subject of data set [7] is Sarcoma-180. The experiment in a line: Antitumor activity against mouse Sarcoma 180 cells allografted in CD1 mouse at 12.5 mg/kg, ip qd administered shortly post implantation continued for 8 days relative to vehicle-treated control. The class given is functional, organism-based. The arrangement: dose 12.5 mg/kg. The method in brief:
as §1

The test system of data set [8] is Sarcoma-180. The experiment in a line: Antitumor activity against mouse Sarcoma 180 cells allografted in CD1 mouse at 3.12 to 800 mg/kg, ip qd administered shortly post implantation for 8 days relative to vehicle-treated control. The class given is functional, organism-based.
Data set [9] deals with Mus musculus. The experiment in a line: Toxicity in mouse in po dosed CD1 mouse assessed as leukopenia administered once daily starting shortly post implantation continued for 8 days relative to vehicle-treated control. The class given is organism-based. To be noted: in vivo, 192 h.
Data set [10] deals with Mus musculus. The experiment in a line: Toxicity in mouse in po dosed CD1 mouse assessed as change in body weight administered once daily starting shortly post implantation continued for 8 days relative to vehicle-treated control. The class given is organism-based. To be noted: in vivo, 192 h.

Regarding `C[C@H]1O[C@@H](n2ccc(N)nc2=O)[C@H](O)[C@@H]1O`, in the data set with Sarcoma-180 [1], the outcome was inactive.

In the case of `C[C@H]1O[C@@H]2[C@@H](Oc3nc(N)c(F)c[n+]32)[C@@H]1O`, the outcome in the data set on Sarcoma-180 [1], in the data set on Sarcoma-180 [2] and in the data set on Sarcoma-180 [3] was Active. Further, in the data set with Sarcoma-180 [4], the outcome was inactive.

As to `C[C@H]1O[C@@H](n2cc(F)c(=O)[nH]c2=O)[C@@H](O)[C@H]1O`, in the data set with Sarcoma-180 [2], the outcome was inactive.

As for `C[C@H]1O[C@@H](n2cc(F)c(=O)[nH]c2=O)[C@@H](O)[C@@H]1O`, in the data set on Sarcoma-180 [2], the outcome was inactive.

On to `C[C@H]1O[C@@H](n2cc(F)c(=O)[nH]c2=O)[C@H](O)[C@@H]1O` [DOXIFLURIDINE], for which the result in the data set on Sarcoma-180 [1], in the data set with Sarcoma-180 [2], in the data set on Sarcoma-180 [5], with Sarcoma-180 [6] and in the data set with Sarcoma-180 [8] was Active. For the same compound, in the data set with Sarcoma-180 [7], the result was inactive. Besides, the Activity entry in the data set on Mus musculus [9] and in the data set with Mus musculus [10] was “Toxic” each time.

For the compound `C[C@H]1O[C@@H](n2ccc(=O)[nH]c2=O)[C@H](O)[C@@H]1O`, the result in the data set on Sarcoma-180 [1] was inactive.

Turning to `C[C@H]1O[C@@H](n2cc(F)c(N)nc2=O)[C@H](O)[C@@H]1O`, the outcome with Sarcoma-180 [1], with Sarcoma-180 [2], in the data set with Sarcoma-180 [5] and in the data set on Sarcoma-180 [6] was Active. Also, the outcome in the data set on Sarcoma-180 [7] was inactive.

In the case of `O=c1[nH]c(=O)n([C@H]2C[C@H](O)[C@@H](CO)O2)cc1F` [FLOXURIDINE], the Activity result in the data set on Mus musculus [9] and with Mus musculus [10] was “Toxic” in each case.

Consider `C[C@H]1O[C@@H]2[C@@H](Oc3nc(=O)c(F)cn32)[C@@H]1O`, for which the result in the data set with Sarcoma-180 [1] was inactive.

Regarding `C[C@H]1O[C@@H](n2cc(F)c(N)nc2=O)[C@H]2O[C@H]21`, in the data set with Sarcoma-180 [1], the outcome was inactive.

`C[C@@H]1O[C@@H](n2cc(F)c(=O)[nH]c2=O)[C@H](O)[C@@H]1O`: the outcome with Sarcoma-180 [2] was inactive.

Take `C[C@H]1O[C@@H](n2cc(F)c(=O)[nH]c2=O)[C@@H]2OC(C)(C)O[C@@H]21`: the result in the data set with Sarcoma-180 [1] was inactive.

Take `C[C@H]1O[C@@H](n2cc(F)c(N)nc2=O)[C@@H](O)[C@@H]1O`: in the data set on Sarcoma-180 [2], the outcome was inactive.

As for `C=C1O[C@@H](n2cc(F)c(=O)[nH]c2=O)[C@H](O)[C@@H]1O`, in the data set on Sarcoma-180 [2], the outcome was inactive.
